The source of these data is ChEMBL document CHEMBL1629507, “Small molecule inhibitors of hantavirus infection” (Bioorg Med Chem Lett, 2010).

By inhibition is commonly meant the drop in the measured response relative to a control, in per cent.

Where a SMILES comes first, the peptide text is derived from it. The star is where a group is joined. Tos = Cc1ccc(S(=O)(=O)*)cc1

This assay has as its target Integrin alpha-V/beta-3 (Homo sapiens) (UniProt P05106+P06756). Kind of assay: Inhibition of human alphaVbeta3 receptor expressed in african green monkey Vero E6 cells assessed as inhibition of SNV infection in cells at 1 uM by immunofluorescent assay. In kind it is cell-based. The method, boiled down: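 Vero E6 cells (10^4/well, duplicate wells) were grown 24 h at 37 °C in MEM with 2.5% FBS. They were pretreated 1 h at 37 °C with small molecules (1 µM) or cyclic peptides (2 mM, in PBS pH 7.4). SNV strain SN77734 (500–1,000 FFU/ml) was then added for 1 h, then washed out. After 24–36 h, cells were fixed and stained with anti-SNV N plus FITC antibody, and foci counted. % inhibition is relative to untreated cells, normalized to ReoPro 80 µg/ml set as 80%; at least 4 replicates.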
As to `COc1ccc(CNC(=O)c2ccc3c(c2)N(Cc2ccccc2)C(=O)c2ccccc2S3)cc1`, the inhibition came to 22%. For the compound `O=C(NCc1ccc(Cl)cc1)C(Cc1ccccc1)NS(=O)(=O)c1cccc2cccnc12` (centres undefined), the inhibition came to 9.1%. Regarding `O=C(Cn1c(=O)n(Cc2ccco2)c(=O)c2sc3ccccc3c21)NCc1ccc(Cl)cc1`, the inhibition is 0%.

With `COc1ccccc1CNC(=O)C(Cc1ccccc1)NS(=O)(=O)c1cccc2nsnc12` (centres undefined), the inhibition was 4.8%. For `O=C(CC(NS(=O)(=O)c1ccc(Cl)cc1)c1ccco1)NCc1cccnc1` (centres undefined), the inhibition is 9.6%.

As for `COc1ccc(OC)c(NC(=O)C(Cc2ccccc2)NS(=O)(=O)c2cccc3nsnc23)c1` (centres undefined), the inhibition came to 6.4%. For `Cc1nnc(SCC(=O)NCCc2cccs2)c2nn(-c3ccccc3)c(C)c12`, the inhibition came out at 17%. Regarding `O=C(C(Cc1ccccc1)NS(=O)(=O)c1ccc2nsnc2c1)N1CCC2(CC1)OCCO2` (centres undefined), the inhibition was determined as 6%. Regarding `CC(C)c1ccc(S(=O)(=O)c2nnn3c2nc(NC(C)c2ccccc2)c2sccc23)cc1` (centres undefined), the inhibition amounted to 8%. Consider `Cc1cc(C)cc(-n2c(=O)c3sccc3n(CC(=O)N3CCN(c4ccccc4)CC3)c2=O)c1`, for which the inhibition turned out to be 2.2%. Under `O=C(C(Cc1ccccc1)NS(=O)(=O)c1cccc2cccnc12)N1CCC2(CC1)OCCO2` (centres undefined) stands 9%; under `COc1ccc(CCNC(=O)C(Cc2ccccc2)NS(=O)(=O)c2ccc(Br)cc2)cc1OC` (centres undefined), 14%.

For `CCC1CCCCN1CCNC(=O)C(Cc1ccccc1)NS(=O)(=O)c1ccc2nsnc2c1` (centres undefined), the inhibition was 0%.

As for `O=C(NCc1ccccc1)C(Cc1ccccc1)NS(=O)(=O)c1cccc2nsnc12` (centres undefined), the inhibition turned out to be 3.2%. As for `O=C(NCc1ccccc1)C(Cc1ccccc1)NS(=O)(=O)c1cccc2cccnc12` (centres undefined), the inhibition is 11.2%.

Turning to `COc1ccc(Cc2cccc(CNC(=O)C3CCCN(c4ncnc5onc(-c6ccc(F)cc6)c45)C3)c2)cc1` (centres undefined), the inhibition is 39%. Turning to `O=C(NC1CCCc2ccccc21)C(Cc1ccccc1)NS(=O)(=O)c1cccc2nsnc12` (centres undefined), the inhibition stood at 0%. `O=C(Nc1ccccc1Cl)C(Cc1ccccc1)NS(=O)(=O)c1cccc2nsnc12` (centres undefined): the inhibition is 10%.

`COc1ccc(CCNC(=O)CN(CCc2ccccc2)S(=O)(=O)c2ccccc2)cc1OC`: the inhibition is 15.2%. `CC1(C)CC(=O)c2cc(C(=O)NCCCN3CCOCC3)c(=O)n(-c3ccc(Cl)cc3)c2C1`: the inhibition stood at 18%. With `O=C(NCCC1=CCCCC1)C(Cc1ccccc1)NS(=O)(=O)c1cccc2nsnc12` (centres undefined), the inhibition worked out at 0%.

Take `COc1ccccc1C1CC(c2c(O)[nH]c(=O)n(CCc3ccccc3)c2=O)=Nc2ccccc2S1` (centres undefined): the inhibition turned out to be 18%. As to `CCOc1ccccc1CNC(=O)C1CCCN(c2ncnc3onc(-c4ccc(F)cc4)c23)C1` (centres undefined), the inhibition amounted to 18%.

Consider `Cc1ccc(S(=O)(=O)NC(Cc2ccccc2)C(=O)NC(CCCNC(=N)N)C(=O)O)cc1` (stereo not drawn) (Tos-Phe-Arg-OH; configuration not given here), for which the inhibition turned out to be 0%. Consider `COc1ccccc1CNC(=O)C(Cc1ccccc1)NS(=O)(=O)c1cccc2cccnc12` (centres undefined), for which the inhibition was 9.6%. With `O=C(CCCn1c(=O)c2sccc2n(Cc2ccc(F)cc2)c1=O)NCc1ccco1`, the inhibition worked out at 0%. To `COc1ccc(OC)c(CNC(=O)C2CCCN(c3ncnc4onc(C)c34)C2)c1` (centres undefined) belongs 0%; to `COc1ccc(OC)c(CNC(=O)C2CCCN(c3ncnc4onc(-c5ccc(F)cc5)c34)C2)c1` (centres undefined), 28%. To `O=C(C(Cc1ccccc1)NS(=O)(=O)c1cccc2cccnc12)N1CCOCC1` (centres undefined) belongs 4.5%. `O=C(NCc1ccc(Cl)cc1)C1CCCN(c2ncnc3onc(-c4ccc(F)cc4)c23)C1` (centres undefined): the inhibition was determined as 23.6%. On to `CCN(CCNC(=O)C(Cc1ccccc1)NS(=O)(=O)c1cccc2nsnc12)c1ccccc1` (centres undefined), for which the inhibition came to 8%. For `NS(=O)(=O)c1ccc(CCNC(=O)C(Cc2ccccc2)NS(=O)(=O)c2cccc3nsnc23)cc1` (centres undefined), the inhibition came to 9.6%. Consider `O=C(CSc1nc2nccnc2c(=O)n1Cc1ccc2c(c1)OCO2)NCCc1ccccc1`, for which the inhibition came to 8%. Consider `COc1ccccc1CNC(=O)C1CCCN(c2ncnc3onc(-c4ccc(F)cc4)c23)C1` (centres undefined), for which the inhibition amounted to 16%. With `O=C(c1ccco1)N1CCN(C(=O)C(Cc2ccccc2)NS(=O)(=O)c2ccc3nsnc3c2)CC1` (centres undefined), the inhibition amounted to 22%.

Take `CCc1ccc(CNC(=O)C2CCCN(c3ncnc4onc(-c5ccc(F)cc5)c34)C2)cc1` (centres undefined): the inhibition was 7%. Under `O=C(C(Cc1ccccc1)NS(=O)(=O)c1ccc2nsnc2c1)N1CCn2c1nc1ccccc12` (centres undefined) stands 0%; under `O=C(N/N=C1\C(=O)N(CN(Cc2ccccc2)Cc2ccccc2)c2ccccc21)c1cccs1`, 3.8%; under `O=C(NCc1cccs1)C(Cc1ccccc1)NS(=O)(=O)c1cccc2cccnc12` (centres undefined), 12%. Turning to `O=C(CSc1nc2nccnc2c(=O)n1Cc1cccs1)NCCc1ccccc1`, the inhibition came out at 6%.

Regarding `O=C(NCCc1ccc(Cl)cc1)C1CCCN(c2ncnc3onc(-c4ccc(F)cc4)c23)C1` (centres undefined), the inhibition turned out to be 14.5%.

For the compound `Cc1cccc(CN2C(=O)c3ccccc3Sc3ccc(C(=O)NCc4cccs4)cc32)c1`, the inhibition was found to be 8.3%. For `O=C(NCC1COc2ccccc2O1)C(Cc1ccccc1)NS(=O)(=O)c1ccc2nsnc2c1` (centres undefined), the inhibition was determined as 20%.

Regarding `Cc1ccc(S(=O)(=O)NC(CC(=O)NCc2cccnc2)c2ccco2)cc1` (centres undefined), the inhibition came out at 7%. Under `O=C(NCc1ccccc1Cl)C(Cc1ccccc1)NS(=O)(=O)c1cccc2cccnc12` (centres undefined) stands 21.4%. In the case of `O=C(CSc1nc2ccsc2c(=O)n1-c1ccc(Cl)cc1)NCCc1ccc(Cl)cc1`, the inhibition stood at 11.4%.

For the compound `NS(=O)(=O)c1ccc(CCNC(=O)C(NS(=O)(=O)c2cccc3nsnc23)c2ccccc2)cc1` (centres undefined), the inhibition turned out to be 6%.

`COc1ccccc1NC(=O)C(Cc1ccccc1)NS(=O)(=O)c1cccc2cccnc12` (centres undefined): the inhibition worked out at 19.3%. Turning to `COc1ccc(N2CCN(C(=O)Cc3csc4nc(-c5ccc(F)cc5)cn34)CC2)cc1`, the inhibition amounted to 0%. Consider `Cc1cccc(C)c1NC(=S)N/N=C\c1cn(C)c2ccc(S(=O)(=O)N3CCOCC3)cc12`, for which the inhibition was 0%. For `O=C(NCc1cccc(Cl)c1)C1CCCN(c2ncnc3onc(-c4ccc(F)cc4)c23)C1` (centres undefined), the inhibition came out at 6%. On to `O=C(Cn1c(=O)n(Cc2ccc3c(c2)OCO3)c(=O)c2ccccc21)NCCc1ccccc1`, for which the inhibition was 25.9%. As to `COc1ccc(/C=C(\NC(=O)c2ccccc2)C(=O)NCCCCCC(=O)O)cc1`, the inhibition was found to be 8%.

`N#Cc1ccccc1Cn1c(=O)n(CCC(=O)NCc2ccc3c(c2)OCO3)c(=O)c2ccccc21`: the inhibition was determined as 1%. Take `Cc1noc2ncnc(N3CCCC(C(=O)NCc4ccc5c(c4)OCO5)C3)c12` (centres undefined): the inhibition was determined as 3%. On to `COc1ccc([N+](=O)[O-])cc1NC(=O)C(Cc1ccccc1)NS(=O)(=O)c1cccc2nsnc12` (centres undefined), for which the inhibition came to 8%. To `CCOC(=O)c1sc2nc(SCC(=O)NCc3ccccc3)n(Cc3ccco3)c(=O)c2c1C` belongs 25.9%. For the compound `O=C(NCCc1ccccc1)C(Cc1ccccc1)NS(=O)(=O)c1ccc(Br)cc1` (centres undefined), the inhibition worked out at 6.4%. Consider `O=C(NCCC1=CCCCC1)C(Cc1ccccc1)NS(=O)(=O)c1cccc2cccnc12` (centres undefined), for which the inhibition came out at 19.3%. As for `CCOC(=O)C(NC(=O)/C(=C/c1ccc(Cl)cc1)NC(=O)c1ccco1)C(C)C` (centres undefined), the inhibition was 0%.

Take `Nc1c([S+]([O-])Cc2ccc(Cl)cc2)sc2nc(-c3cccs3)cc(-c3ccccc3)c12` (centres undefined): the inhibition is 1%. Consider `COc1ccc(CNC(=O)C2CCCN(c3ncnc4onc(C)c34)C2)cc1` (centres undefined), for which the inhibition stood at 4.6%. `O=C(CCNS(=O)(=O)c1cccc2nsnc12)N(CCc1ccccc1)Cc1ccccc1`: the inhibition was 0%. As for `Cc1ccc(Cl)cc1NC(=O)C(Cc1ccccc1)NS(=O)(=O)c1cccc2nsnc12` (centres undefined), the inhibition turned out to be 3.2%. In the case of `Cc1ccc(Cl)cc1NC(=O)C(Cc1ccccc1)NS(=O)(=O)c1cccc2cccnc12` (centres undefined), the inhibition came out at 14%. Consider `CCc1ccccc1NC(=O)C(Cc1ccccc1)NS(=O)(=O)c1cccc2nsnc12` (centres undefined), for which the inhibition was 2%. To `O=C(NCCc1ccccc1)C(Cc1ccccc1)NS(=O)(=O)c1cccc2nsnc12` (centres undefined) belongs 0%; to `COc1cccc(C(CC(=O)NCCCN2CCOCC2)NS(=O)(=O)c2ccc(C)cc2)c1OC` (centres undefined), 0%; to `Cc1ccc(C)c(NC(=O)C(Cc2ccccc2)NS(=O)(=O)c2cccc3cccnc23)c1` (centres undefined), 0%. As to `O=C1c2cccnc2C(=O)N1Cc1ccc(F)cc1S(=O)(=O)N1CCN(c2ccccc2F)CC1`, the inhibition came out at 2.3%. Under `Cc1ccc(CNC(=O)C(Cc2ccccc2)NS(=O)(=O)c2cccc3cccnc23)cc1` (centres undefined) stands 0%; under `O=C(CCCn1c(=O)c2sccc2n(Cc2ccc(F)cc2Cl)c1=O)NCc1ccco1`, 12.2%; under `O=C(NCc1ccc2c(c1)OCO2)C(Cc1ccccc1)NS(=O)(=O)c1cccc2nsnc12` (centres undefined), 0%. Turning to `O=C(N/N=C/c1ccc(Br)s1)c1cc(-c2ccccc2)nc2ccccc12`, the inhibition was determined as 5%. As to `CN1CCN(C(=O)C(Cc2ccccc2)NS(=O)(=O)c2cccc3cccnc23)CC1` (centres undefined), the inhibition amounted to 0%. As to `CN1CCN(c2ccccc2NC(=O)C(Cc2ccccc2)NS(=O)(=O)c2cccc3nsnc23)CC1` (centres undefined), the inhibition worked out at 9.6%.

In the case of `Cc1cc(NC(=O)C(Cc2ccccc2)NS(=O)(=O)c2cccc3cccnc23)no1` (centres undefined), the inhibition worked out at 9.6%. Under `CC1CCN(CCNC(=O)C(Cc2ccccc2)NS(=O)(=O)c2cccc3cccnc23)CC1` (centres undefined) stands 7%.

Consider `C/C=C/C(=O)NC(=S)NNC(=O)C(Oc1ccccc1)Oc1ccccc1`, for which the inhibition turned out to be 16.1%.
